The values that follow come from publication PMC7974029 (The Journal of Biological Chemistry, 2021).

For one assay, the target named is T1, BtSGBP-A (Bacteroides thetaiotaomicron, UniProt A0A173VPY3).
T1 sequence (A0A173VPY3 23-515): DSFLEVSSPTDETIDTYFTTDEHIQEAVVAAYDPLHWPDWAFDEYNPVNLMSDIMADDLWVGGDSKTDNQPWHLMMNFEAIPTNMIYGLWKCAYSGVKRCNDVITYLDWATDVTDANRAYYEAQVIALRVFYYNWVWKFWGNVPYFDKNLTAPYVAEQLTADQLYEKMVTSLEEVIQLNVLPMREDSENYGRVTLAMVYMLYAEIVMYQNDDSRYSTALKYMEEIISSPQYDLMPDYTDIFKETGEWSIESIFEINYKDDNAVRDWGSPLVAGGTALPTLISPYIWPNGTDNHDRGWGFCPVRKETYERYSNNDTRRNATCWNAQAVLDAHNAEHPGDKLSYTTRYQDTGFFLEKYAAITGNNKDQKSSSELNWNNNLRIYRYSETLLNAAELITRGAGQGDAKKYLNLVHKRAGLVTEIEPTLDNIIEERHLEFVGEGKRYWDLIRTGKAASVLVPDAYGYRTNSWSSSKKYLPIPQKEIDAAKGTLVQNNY
The experiment in a line: ITC of laminarioligosaccharides with BtSGBP-A. Format: binding. The settings on record: for KD: BtSGBP-A, ITC, value as given in running text. The method, boiled down: (§1)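 Recombinant SGBP from E. coli BL21(DE3) (IMAC, tag cleavage, SEC) at 100 μM in the cell was titrated with 1 mM laminari- or mixed-linkage gluco-oligosaccharide, all in 20 mM HEPES pH 7.0, at 25 °C. One 0.2 μl injection, then 18 × 2 μl at 150 s intervals, stirring 750 rpm. Isotherms were fitted with stoichiometry n fixed at 1.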

Assay [1] has as its target T2, BfSGBP-B (Bacteroides fluxus, UniProt F3PPH3).
T2 sequence (F3PPH3 21-290): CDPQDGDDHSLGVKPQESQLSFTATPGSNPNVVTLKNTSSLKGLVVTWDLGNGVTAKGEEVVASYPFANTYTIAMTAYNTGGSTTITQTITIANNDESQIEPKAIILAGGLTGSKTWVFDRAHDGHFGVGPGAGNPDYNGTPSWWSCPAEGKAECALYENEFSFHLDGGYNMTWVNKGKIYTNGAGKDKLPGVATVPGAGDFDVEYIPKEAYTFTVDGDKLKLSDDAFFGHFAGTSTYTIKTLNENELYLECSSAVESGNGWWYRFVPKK
The experiment in a line: ITC of laminarioligosaccharides and MLG oligosaccharides with BfSGBP-B. Format: binding. The method, boiled down: as §1

Another assay relates to CBML-middle of BuSGBP-B. The experiment in a line: Affinity gel electrophoresis, BuSGBP-B CBML-middle domain. It counts as binding, Bacteroides uniformis. The conditions noted are these: 0.1% (w/v) polysaccharide in native gel. The procedure, abridged:
(§2)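 Native PAGE with 10% (w/v) acrylamide cast with 0.1% (w/v) polysaccharide, or water for the control gel. 6.0 μg recombinant SGBP domain (His₆-tagged, E. coli BL21(DE3), Ni-IMAC, tag removed, size-exclusion purified) and 5.0 μg BSA reference were loaded. Gels were run nondenaturing at 80 V, 3 h, room temperature, and stained with Coomassie Brilliant Blue.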

Another assay relates to BuSGBP-A. The conditions noted are these: cited from earlier work.
The test system of a further assay is BuSGBP-B. The conditions noted are these: BuSGBP-B full length; cited from earlier work.
Assay [2] deals with T2, BfSGBP-B. The conditions noted are these: BfSGBP-B full length; cited from earlier work.
A further assay has as its system CBML-distal of BuSGBP-B. The experiment in a line: Affinity gel electrophoresis, BuSGBP-B CBML-distal domain. It counts as binding, Bacteroides uniformis. The conditions noted are these: 0.1% (w/v) polysaccharide in native gel. The method, boiled down: as §2
Assay [3] concerns CBML-middle domain of BtSGBP. The assay can be described thus: Affinity gel electrophoresis, BtSGBP-B CBML-middle domain. It counts as binding, Bacteroides thetaiotaomicron. The settings on record: 0.1% (w/v) polysaccharide in native gel. The procedure, abridged:
as §2

Take `OC[C@H]1O[C@@H](O[C@@H]2[C@@H](O)[C@H](O[C@@H]3[C@@H](O)[C@H](O[C@H]4[C@H](O)[C@@H](CO)OC(O)[C@@H]4O)O[C@H](CO)[C@H]3O)O[C@H](CO)[C@H]2O)[C@H](O)[C@@H](O)[C@@H]1O` (stereo partly drawn) [Laminaritetraose]: the KD entry at BtSGBP-A is recorded as “too weak to be quantified”.
Turning to `OC[C@H]1O[C@@H](O[C@@H]2[C@@H](O)[C@H](O[C@@H]3[C@@H](O)[C@H](O[C@@H]4[C@@H](O)[C@H](O[C@H]5[C@H](O)[C@@H](CO)OC(O)[C@@H]5O)O[C@H](CO)[C@H]4O)O[C@H](CO)[C@H]3O)O[C@H](CO)[C@H]2O)[C@H](O)[C@@H](O)[C@@H]1O` (stereo partly drawn) [Laminaripentaose], the dissociation constant Kd (in general, the equilibrium constant for the complex coming apart) on BtSGBP-A was found to be 210 µM.
On to `OC[C@H]1O[C@@H](O[C@H]2[C@H](O)[C@@H](O)[C@H](O[C@H]3[C@H](O)[C@@H](O)[C@H](O[C@H]4[C@H](O)[C@@H](CO)OC(O)[C@@H]4O)O[C@@H]3CO)O[C@@H]2CO)[C@H](O)[C@@H](O)[C@@H]1O` (stereo partly drawn) [G4G4G3G], for which, at BfSGBP-B [1], the “binding to BfSGBP-B by ITC (in words)” value was “binding”.
Take β(1,3)-glucan: the “binding by affinity gel electrophoresis (AGE)” value in the assay on CBML-middle of BuSGBP-B and in the assay on CBML-distal of BuSGBP-B was “bind” in each case. The polysaccharide binding result with BuSGBP-A is “does not display binding”; in the assay on BuSGBP-B, “bind”; on BfSGBP-B [2], “bind”.
Turning to “mixed-linkage β(1,3)/β(1,4)-glucan [MLG]”, the “binding by affinity gel electrophoresis (AGE)” value is given as “exclusively responsible for the binding” in the assay with CBML-middle of BuSGBP-B and “cannot bind” in assay [3]. For the same compound, the polysaccharide binding entry with BuSGBP-B and at BfSGBP-B [2] was “bind” in each case.
On to `OC[C@H]1O[C@@H](O[C@@H]2[C@@H](O)[C@H](O[C@@H]3[C@@H](O)[C@H](O[C@@H]4[C@@H](O)[C@H](O[C@@H]5[C@@H](O)[C@H](O[C@H]6[C@H](O)[C@@H](CO)OC(O)[C@@H]6O)O[C@H](CO)[C@H]5O)O[C@H](CO)[C@H]4O)O[C@H](CO)[C@H]3O)O[C@H](CO)[C@H]2O)[C@H](O)[C@@H](O)[C@@H]1O` (stereo partly drawn) [Laminarihexaose], for which the dissociation constant (Kd) on BtSGBP-A amounted to 26 µM.
With `OC[C@H]1O[C@@H](O[C@H]2[C@H](O)[C@@H](O)[C@H](O[C@H]3[C@H](O)[C@@H](CO)OC(O)[C@@H]3O)O[C@@H]2CO)[C@H](O)[C@@H](O)[C@@H]1O` (stereo partly drawn) [G4G3G], the “binding to BfSGBP-B by ITC (in words)” value on BfSGBP-B [1] is “binding”.
In the case of `OC[C@H]1O[C@@H](O[C@@H]2[C@@H](O)[C@H](O[C@H]3[C@H](O)[C@@H](CO)OC(O)[C@@H]3O)O[C@H](CO)[C@H]2O)[C@H](O)[C@@H](O)[C@@H]1O` (stereo partly drawn) [Laminaritriose], the KD entry at BtSGBP-A is reported as “too weak to be quantified”.
